Results reported in ChEMBL document CHEMBL1153179, “Optimization of orally bioavailable alkyl amine renin inhibitors” (Bioorg Med Chem Lett, 2010).
Active and inactive are the calls of the source. No cut-off for these calls is given here.

Columns and labels:
[1] = Half life in cynomolgus monkey at 1 mg/kg, po; assay type: ADME, organism-based, Macaca fascicularis; set-up: dose 1 mg/kg, route oral; details: in vivo
[2] = Oral bioavailability in cynomolgus monkey at 1 mg/kg; assay type: ADME, organism-based, Macaca fascicularis; details: in vivo
Method in brief: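 Cynomolgus monkeys were dosed with the fumarate salt orally at 1 mg/kg and intravenously at 1 mg/kg. Oral bioavailability (F, %) was reported alongside oral Cmax, tmax, AUC(0-t), oral t1/2, IV clearance and Vss.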

[3] = Cmax in cynomolgus monkey at 1 mg/kg, po; assay type: ADME, organism-based, Macaca fascicularis; set-up: dose 1 mg/kg, route oral; details: in vivo
[4] = Selectivity for human recombinant renin over cathepsin E
[5] = Volume of distribution at steady state in cynomolgus monkey at 1 mg/kg, iv or 1 mg/kg, po; assay type: ADME, organism-based, Macaca fascicularis; details: in vivo, read-out: Vdss
[6] = target: T1, Renin (Homo sapiens, UniProt P00797); assay: Inhibition of trypsin-activated human recombinant renin
T1 sequence (P00797 whole entry): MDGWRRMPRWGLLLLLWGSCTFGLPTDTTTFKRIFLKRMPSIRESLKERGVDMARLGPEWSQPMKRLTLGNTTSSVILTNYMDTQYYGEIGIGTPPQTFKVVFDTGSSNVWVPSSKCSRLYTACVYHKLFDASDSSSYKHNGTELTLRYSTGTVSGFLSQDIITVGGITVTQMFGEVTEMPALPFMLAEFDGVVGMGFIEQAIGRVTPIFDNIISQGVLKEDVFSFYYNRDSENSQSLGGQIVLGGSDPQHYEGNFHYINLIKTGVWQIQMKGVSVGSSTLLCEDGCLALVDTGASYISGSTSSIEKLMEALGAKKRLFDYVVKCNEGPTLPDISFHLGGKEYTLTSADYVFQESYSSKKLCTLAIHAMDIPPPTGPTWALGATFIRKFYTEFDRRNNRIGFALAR

[7] = Cmax in rat at 10 mg/kg, po; assay type: ADME, organism-based; set-up: dose 10 mg/kg, route oral; details: in vivo
[8] = AUC (0 to t) in cynomolgus monkey at 1 mg/kg, po; assay type: ADME, organism-based, Macaca fascicularis; set-up: dose 1 mg/kg, route oral; details: plasma
[9] = Clearance in cynomolgus monkey at 1 mg/kg, iv; assay type: ADME, organism-based, Macaca fascicularis; set-up: dose 1 mg/kg, route intravenous; details: in vivo
[10] = Selectivity for human recombinant renin over cathepsin D
[11] = AUC (0 to t) in rat at 10 mg/kg, po; assay type: ADME, organism-based, Plasma; set-up: dose 10 mg/kg, route oral; details: plasma
[12] = Volume of distribution at steady state in rat at 10 mg/kg, po or 2 mg/kg, iv; assay type: ADME, organism-based; details: in vivo, read-out: Vdss
[13] = Selectivity for human recombinant renin over beta-secretase
[14] = Oral bioavailability in rat at 10 mg/kg; assay type: ADME, organism-based; details: in vivo
[15] = Clearance in rat at 2 mg/kg, iv; assay type: ADME, organism-based; set-up: dose 2 mg/kg, route intravenous; details: in vivo
[16] = test system: Rattus norvegicus; assay: Reduction in mean blood pressure in double transgenic rat model of hypertension at 10 mg/kg, po after >20 hrs; assay type: functional, organism-based; set-up: dose 10 mg/kg
Method in brief: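 Double transgenic rats expressing human renin and human angiotensinogen (dTGR) given a single 10 mg/kg oral dose; mean arterial pressure followed over 24 h against vehicle-treated animals, with statistical significance assessed.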

[17] = Tmax in cynomolgus monkey at 1 mg/kg, po; assay type: ADME, organism-based, Macaca fascicularis; set-up: dose 1 mg/kg, route oral; details: in vivo
[18] = Half life in rat at 10 mg/kg, po; assay type: ADME, organism-based; set-up: dose 10 mg/kg, route oral; details: in vivo
[19] = target: T1, Renin; assay: Inhibition of human recombinant renin assessed as decrease in plasma renin activity by competitive radioimmunoassay in presence of human plasma
[20] = Half life in human liver microsomes; assay type: ADME, Microsome
[21] = Tmax in rat at 10 mg/kg, po; assay type: ADME, organism-based; set-up: dose 10 mg/kg, route oral; details: in vivo

Molecule `CNC[C@H](CC1CCCCC1)NC(=O)N1CCC[C@@H]([C@@H](OCCNC(=O)OC)c2cccc(Cl)c2)C1` has a half-life [1] of 29.2 h, a bioavailability [2] of 9.9% and a Cmax [3] of 33.3 ng/mL. For the same molecule, the Selectivity ratio [4] was over 1000, the Vd [5] was 9.8 L/kg and the IC50 [6] was 0.48 nM. It also gave a Cmax [7] of 94 ng/mL, an AUC(0-t) [8] of 130 ng·h/mL and a clearance [9] of 11.7 mL/min/kg. It also gave a Selectivity ratio [10] of over 1000, an AUC(0-t) [11] of 301 ng·h/mL and a Vd [12] of 19 L/kg. The Selectivity ratio [13] was over 1000, the bioavailability [14] was 9.4% and the clearance [15] was 36 mL/min/kg. For the same molecule, the Activity [16] was “Active”, the Tmax [17] was 1 h and the half-life [18] was 9.7 h. For the same molecule, the IC50 [19] was 0.82 nM, the half-life [20] was over 0.5 h and the Tmax [21] was 3 h.
For `CNC[C@H](CC1CCCCC1)NC(=O)N1CCC[C@@H]([C@@](O)(CCCNC(C)=O)c2cccc(Cl)c2)C1`, the Vd [12] was 117 L/kg, the clearance [15] was 23 mL/min/kg and the IC50 [19] was 16 nM.
`CNC[C@H](CC1CCCCC1)NC(=O)N1CCC[C@@H]([C@@H](OCCNC(=O)OC)c2cc(Cl)ccc2F)C1` gave an IC50 [6] of 0.62 nM and an IC50 [19] of 2.1 nM.
Molecule `CCOC(=O)NCCC[C@@](O)(c1cccc(Cl)c1)[C@@H]1CCCN(C(=O)N[C@H](CNC)CC2CCCCC2)C1` has an IC50 [6] of 14 nM and an IC50 [19] of 170 nM.
With `CNC[C@H](CC1CCCCC1)NC(=O)N1CCC[C@@H]([C@@H](OCCNC(=O)OC)c2cc(F)cc(F)c2)C1` the IC50 [6] was 0.23 nM and the IC50 [19] was 1.2 nM.
For `CNC[C@H](CC1CCCCC1)NC(=O)N1CCC[C@@H]([C@@](O)(CCCNC(=O)N(C)C)c2cccc(Cl)c2)C1`, the IC50 [6] was 2260 nM.
Molecule `CNC[C@H](CC1CCCCC1)NC(=O)N1CCC[C@@H]([C@@H](OCCNC(=O)OC)c2cccc(F)c2F)C1` has an IC50 [6] of 1.7 nM and an IC50 [19] of 6.2 nM.
`CNC[C@H](CC1CCCCC1)NC(=O)N1CCC[C@@H]([C@@H](OCCNC(=O)OC)c2ccc(F)c(F)c2)C1` gave an IC50 [6] of 2.5 nM and an IC50 [19] of 16.6 nM.
`COC(=O)NCCO[C@@H](c1cccc(Cl)c1)[C@@H]1CCCN(C(=O)N[C@H](CN)CC2CCCCC2)C1` showed an IC50 [6] of 0.48 nM, a Cmax [7] of 63 ng/mL and an AUC(0-t) [11] of 201 ng·h/mL. For the same molecule, the Vd [12] was 51 L/kg, the bioavailability [14] was 7.2% and the clearance [15] was 53 mL/min/kg. It also gave a half-life [18] of 7.8 h, an IC50 [19] of 2.6 nM and a Tmax [21] of 4 h.
`CNC[C@H](CC1CCCCC1)NC(=O)N1CCC[C@@H]([C@@H](OCCNC(=O)OC)c2cccc(Cl)c2F)C1` showed an IC50 [6] of 0.61 nM and an IC50 [19] of 3.4 nM.
Molecule `CNC[C@H](CC1CCCCC1)NC(=O)N1CCC[C@@H]([C@@H](OCCNC(=O)OC)c2ccccc2)C1` has an IC50 [6] of 1.17 nM and an IC50 [19] of 2.9 nM.
For `CNC[C@H](CC1CCCCC1)NC(=O)N1CCC[C@@H]([C@@H](OCCNC(=O)OC)c2cccc(C)c2)C1`, the IC50 [6] was 0.47 nM and the IC50 [19] was 4 nM.
In the case of `CCC(=O)NCCC[C@@](O)(c1cccc(Cl)c1)[C@@H]1CCCN(C(=O)N[C@H](CNC)CC2CCCCC2)C1`, the IC50 [6] is reported as 1.5 nM and the IC50 [19] is reported as 21 nM.
`CNC[C@H](CC1CCCCC1)NC(=O)N1CCC[C@@H]([C@@](O)(CCCNC(=O)NC)c2cccc(Cl)c2)C1` gave an IC50 [6] of 46 nM and an IC50 [19] of 141 nM.
